Measurements published in ChEMBL document CHEMBL3414514, “Synthesis and pharmacological evaluation of novel bisindole derivatives bearing oximes moiety: identification of novel proapoptotic agents” (Eur J Med Chem, 2015).

Key:
MGC-803 = experiment: Cytotoxicity against human MGC803 cells after 2 days by MTT assay; assay type: functional, cell-based; details: MGC-803, 48 h
Method in brief: (§1)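 Cells grown in medium with 10% heat-inactivated FBS at 37 C under 5% CO2. Compounds dissolved in medium with 1% DMSO; controls received 1% DMSO. After 2 days, MTT (10 mg/mL) added for 4 h, formazan dissolved in DMSO and absorbance read at 570/630 nm. Survival taken relative to negative control; IC50 by Bliss method (n = 5), at least three independent experiments.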

[1] = Cytotoxicity against human SKOV3 cells after 2 days by MTT assay; assay type: functional, cell-based; details: SK-OV-3, 48 h; method in brief: as §1
[2] = Cytotoxicity against human T24 cells after 2 days by MTT assay; assay type: functional, cell-based; details: T-24, 48 h; method in brief: as §1
[3] = Cytotoxicity against human SPCA2 cells after 2 days by MTT assay; assay type: functional, cell-based; details: SPCA2, 48 h; method in brief: as §1
NCI-H460 = experiment: Cytotoxicity against human NCI-H460 cells after 2 days by MTT assay; assay type: functional, cell-based; details: NCI-H460, 48 h; method in brief: as §1
HepG2 = experiment: Cytotoxicity against human HepG2 cells after 2 days by MTT assay; assay type: functional, cell-based; details: HepG2, 48 h; method in brief: as §1
HUVEC = experiment: Cytotoxicity against human HUVEC cells after 2 days by MTT assay; assay type: cell-based; details: 48 h; method in brief: as §1
A549 = experiment: Cytotoxicity against human A549 cells after 2 days by MTT assay; assay type: functional, cell-based; details: A549, 48 h; method in brief: as §1

Row | Compound | IC50 (MGC-803) [µM] | IC50 [1] [µM] | IC50 [2] [µM] | IC50 [3] [µM] | IC50 (NCI-H460) [µM] | IC50 (HepG2) [µM] | IC50 (HUVEC) [µM] | IC50 (A549) [µM]
1 | Clc1cccc(CO/N=C2/C(c3c[nH]c4ccc(Br)cc34)=Nc3ccc(Br)cc32)c1 | 7.6 | 14.1 | 9.34 | 13.5 | 14.6 | 13.3 | > 100 | 12.9
2 | COC(=O)c1ccc2c(c1)/C(=N\O)C(c1c[nH]c3ccc(C(=O)OC)cc13)=N2 | 22.4 | 15.6 | 11.5 | 14.9 | 14 | 15.3 | > 100 | 20.5
3 | N#Cc1cccc2c1/C(=N\O)C(c1c[nH]c3cccc(C#N)c13)=N2 | 35.4 | 30.6 | 19.4 | 30.9 | 18.8 | 40.5 | > 100 | 33.6
4 | Cc1ccc(CO/N=C2/C(c3c[nH]c4ccccc34)=Nc3ccccc32)cc1 | 22.8 | 32.4 | 23.5 | 25.4 | 29.8 | 19.1 | > 100 | 22.4
5 | C=CCO/N=C1/C(c2c[nH]c3ccccc23)=Nc2ccccc21 | 24.3 | 26.7 | 32.1 | 26.9 | 24.5 | 31.3 | > 100 | 30.9
6 | Cc1cccc2c1N=C(c1c[nH]c3c(C)cccc13)/C2=N/OCc1cccc(Cl)c1 | 26.4 | 26.5 | 17.6 | 18.2 | 23.1 | 22.8 | > 100 | 31.9
7 | O/N=C1/C(c2c[nH]c3ccc(Br)cc23)=Nc2ccc(Br)cc21 | 13.2 | 19.2 | 12.5 | 11.6 | 18.9 | 14.3 | > 100 | 16.2
8 | Cc1ccc(CO/N=C2/C(c3c[nH]c4ccc(Br)cc34)=Nc3ccc(Br)cc32)cc1 | 31.2 | 7.22 | 21.4 | 15.1 | 10.6 | 20.4 | > 100 | 13.3
9 | COC(=O)c1ccc2c(c1)N=C(c1c[nH]c3cc(C(=O)OC)ccc13)/C2=N/O | 29.8 | 26.8 | 14.3 | 27.2 | 20.8 | 20.8 | > 100 | 25.9
10 | Fc1ccc2c(c1)/C(=N\OCc1ccccc1)C(c1c[nH]c3ccc(F)cc13)=N2 | 21.3 | 12.3 | 12.5 | 13.3 | 12 | 17.3 | > 100 | 10.5
11 | O/N=C1/C(c2c[nH]c3ccccc23)=Nc2ccccc21 | 20.6 | 15.9 | 27.4 | 20.4 | 22.5 | 20.4 | > 100 | 21.8
12 | O/N=C1/C(c2c[nH]c3ccc(F)cc23)=Nc2ccc(F)cc21 | 12.3 | 9.89 | 10.1 | 13.7 | 12.8 | 9.31 | > 100 | 11.9
13 | Cc1cccc2c1N=C(c1c[nH]c3c(C)cccc13)/C2=N/O | 16.9 | 48 | 23.5 | 24.3 | 31.4 | 15.6 | > 100 | 17.5
14 | N#Cc1ccc2c(c1)/C(=N\O)C(c1c[nH]c3ccc(C#N)cc13)=N2 | 18.4 | 25.9 | 28.4 | 19.2 | 14.3 | 30.1 | > 100 | 14.9
15 | c1ccc2c(c1)N=C(c1c[nH]c3ccccc13)/C2=N/OCC1CC1 | 29.9 | 32.3 | 35.4 | 33.8 | 40.9 | 32.1 | > 100 | 36.7
16 | Cc1ccc(CO/N=C2/C(c3c[nH]c4ccc(F)cc34)=Nc3ccc(F)cc32)cc1 | 20.8 | 11.3 | 20 | 11 | 12 | 19.6 | > 100 | 13.6
17 | N#Cc1ccc2c(c1)/C(=N\OCc1ccccc1)C(c1c[nH]c3ccc(C#N)cc13)=N2 | 15.5 | 16.6 | 18.6 | 19.3 | 14.5 | 25.1 | > 100 | 14.2

Row | Compound | IC50 (MGC-803) [µM] | IC50 [1] [µM] | IC50 [2] [µM] | IC50 [3] [µM] | IC50 (NCI-H460) [µM] | IC50 (HepG2) [µM] | IC50 (HUVEC) [µM] | IC50 (A549) [µM]
18 | Cc1cccc2c1/C(=N\O)C(c1c[nH]c3cccc(C)c13)=N2 | 25 | 27 | 15 | 42.2 | 24.2 | 21.3 | > 100 | 44.9
19 | Fc1ccc(CO/N=C2/C(c3c[nH]c4ccccc34)=Nc3ccccc32)cc1 | 33 | 29 | 23.1 | 25.9 | 20.7 | 35.5 | > 100 | 27
20 | FC(F)(F)c1ccc(CO/N=C2/C(c3c[nH]c4ccccc34)=Nc3ccccc32)cc1 | 30.6 | 24.2 | 18.9 | 21.2 | 24.1 | 22.3 | > 100 | 21.9
21 | O/N=C1/C(c2c[nH]c3ccc(OCc4ccccc4)cc23)=Nc2ccc(OCc3ccccc3)cc21 | 14.5 | 17.6 | 11.8 | 12 | 16.6 | 19 | > 100 | 19.5
22 | Cc1ccc2c(c1)/C(=N\O)C(c1c[nH]c3ccc(C)cc13)=N2 | 9.47 | 11.1 | 8.78 | 19.6 | 18.3 | 10.7 | > 100 | 11.2
23 | Cc1cccc2c1N=C(c1c[nH]c3c(C)cccc13)/C2=N/OCc1cccc(F)c1 | 31.9 | 17.3 | 21.2 | 20.4 | 16.8 | 34.1 | > 100 | 23.3
24 | c1ccc(CO/N=C2/C(c3c[nH]c4ccccc34)=Nc3ccccc32)cc1 | 15.4 | 16.9 | 12.2 | 21.4 | 22 | 19.5 | > 100 | 19.3
25 | FC(F)(F)c1ccc(CO/N=C2/C(c3c[nH]c4ccc(Br)cc34)=Nc3ccc(Br)cc32)cc1 | 11.1 | 10.2 | 9.88 | 12.4 | 11.2 | 11.1 | > 100 | 8.45
26 | O=[N+]([O-])c1ccc2c(c1)/C(=N\O)C(c1c[nH]c3ccc([N+](=O)[O-])cc13)=N2 | 10.8 | 10.7 | 13.2 | 11.2 | 11.5 | 8.25 | > 100 | 10.4
27 | CCCCO/N=C1/C(c2c[nH]c3ccccc23)=Nc2ccccc21 | 23.3 | 46 | 35.2 | 29.2 | 42.2 | 33.6 | > 100 | 37
28 | Fc1ccc(CO/N=C2/C(c3c[nH]c4ccccc34)=Nc3ccccc32)c(Cl)c1 | 18.5 | 37.6 | 20 | 19.5 | 21.9 | 25.4 | > 100 | 21.4
29 | Fc1ccc2c(c1)N=C(c1c[nH]c3cc(F)ccc13)/C2=N/OCc1ccccc1 | 21.9 | 15.6 | 13.3 | 20.2 | 19.4 | 24.1 | > 100 | 15.7
30 | O/N=C1/C(c2c[nH]c3cc(F)ccc23)=Nc2cc(F)ccc21 | 22.1 | 16.4 | 11.7 | 10 | 22.2 | 13.8 | > 100 | 21.3
31 | O=c1[nH]cc(F)c(=O)[nH]1 [FLUOROURACIL] |  | 27.3 | 40.6 | 44.1 | 46.1 | 32 |  | 38.2
32 | COc1ccc2c(c1)/C(=N\OCc1ccc(F)cc1Cl)C(c1c[nH]c3ccc(OC)cc13)=N2 | 16.1 | 12.2 | 12.4 | 11.1 | 13 | 24.1 | > 100 | 19.1
33 | Nc1ccc2c(c1)/C(=N\O)C(c1c[nH]c3ccc(N)cc13)=N2 | 13.2 | 17.5 | 9.38 | 16.7 | 20.2 | 18.5 | > 100 | 14.8
34 | CC(=O)Nc1ccc2c(c1)/C(=N\O)C(c1c[nH]c3ccc(NC(C)=O)cc13)=N2 | 17.9 | 21.2 | 16.8 | 27.8 | 30.2 | 28.2 | > 100 | 21.9
